Source: ChEMBL document CHEMBL1255444, “In vitro antibacterial activities of JNJ-Q2, a new broad-spectrum fluoroquinolone” (Antimicrob Agents Chemother, 2010)
≈ marks a conversion by molar mass, not a printed value. Calls of active or inactive are those of the source. The calls are words filed in the database; no cut-off is given here.

Experiments:
[1] = test system: Streptococcus pneumoniae; experiment: Antibacterial activity against Streptococcus pneumoniae isolate OC7376 assessed as log reduction in bacterial growth at 4 times MIC measured at 6 hrs by time-kill assay; format: functional
In short: (§1)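 Drug was diluted from 50× stocks made in water or acidified water. Samples were taken at 6 and 24 h and serially diluted onto TSA-5% sheep blood plates. Plates were incubated 20–24 h at 37°C in 5% CO2 before counting CFU. Log10 titer change is given relative to the starting inoculum.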

[2] = test system: Streptococcus pneumoniae; experiment: Antibacterial activity against Streptococcus pneumoniae isolate OC7368 assessed as log reduction in bacterial growth at 4 times MIC measured at 24 hrs by time-kill assay; format: functional; in short: as §1
[3] = test system: Staphylococcus aureus; experiment: Antibacterial activity against methicillin-resistant Staphylococcus aureus isolate OC8530 harboring gyrA S84L and parC I143V mutant gene by broth microdilution method; format: functional
In short: (§2)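 CLSI M07-A7 broth microdilution MIC in cation-adjusted Mueller-Hinton medium. For S. pneumoniae the medium was supplemented with 5% lysed horse blood. CLSI quality-control strains were included as appropriate.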

[4] = test system: Staphylococcus aureus; experiment: Antibacterial activity against methicillin-resistant Staphylococcus aureus isolate OC8530 harboring gyrA S84L and parC I143V mutant gene assessed as log reduction in bacterial growth at 4 times MIC measured at 24 hrs by time-kill assay; format: functional
In short: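 Time-kill in cation-adjusted Mueller-Hinton broth. […] Samples were taken up to 24 h, serially diluted onto TSA and counted after 20–24 h at 37°C. Result is log10 decrease at 24 h from the starting inoculum; detection limit 100 CFU.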

[5] = test system: Serratia marcescens; experiment: Antibacterial activity against Serratia marcescens by broth microdilution method; format: functional
In short: (§3)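 MICs by CLSI M07-A7 broth microdilution in cation-adjusted Mueller-Hinton medium. For S. pneumoniae the medium was supplemented with 5% lysed horse blood. CLSI quality control strains were run alongside as appropriate.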

[6] = test system: Streptococcus pneumoniae; experiment: Antibacterial activity against Streptococcus pneumoniae isolate OC7368 assessed as log reduction in bacterial growth at 4 times MIC measured at 6 hrs by time-kill assay; format: functional; in short: as §1
[7] = test system: Enterobacter cloacae; experiment: Antibacterial activity against Enterobacter cloacae by broth microdilution method; format: functional
[8] = test system: Staphylococcus aureus; experiment: Antibacterial activity against methicillin-resistant Staphylococcus aureus isolate OC11223 assessed as log reduction in bacterial growth at 4 times MIC measured at 24 hrs by time-kill assay; format: functional
In short: (§4)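 Overnight MRSA cultures were diluted into fresh cation-adjusted Mueller-Hinton broth to about 5 × 10^6 CFU/ml. […] Samples were plated serially diluted on trypticase soy agar, and CFU were counted after 20-24 h at 37°C. Value is the log10 decrease at 24 h from the starting inoculum; detection limit 100 CFU.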

[9] = test system: Pseudomonas aeruginosa; experiment: Antibacterial activity against Pseudomonas aeruginosa ATCC 27853 by broth microdilution method; format: functional; in short: as §3
[10] = test system: Staphylococcus aureus; experiment: Antibacterial activity against methicillin-resistant Staphylococcus aureus isolate OC12501 assessed as log reduction in bacterial growth at 2 times MIC measured at 24 hrs by time-kill assay; format: functional; in short: as §4
[11] = test system: Streptococcus pneumoniae; experiment: Antibacterial activity against Streptococcus pneumoniae isolate OC6610 by broth microdilution method; format: functional
In short: (§5)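 CLSI M07-A7 broth microdilution MIC. Medium was cation-adjusted Mueller-Hinton broth. For S. pneumoniae it was Mueller-Hinton supplemented with 5% lysed horse blood. CLSI quality-control strains were included as appropriate.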

[12] = test system: Staphylococcus aureus; experiment: Antibacterial activity against methicillin-resistant Staphylococcus aureus isolate OC12501 assessed as log reduction in bacterial growth at 4 times MIC measured at 24 hrs by time-kill assay; format: functional; in short: as §4
[13] = test system: Escherichia coli; experiment: Antibacterial activity against ciprofloxacin-resistant Escherichia coli by broth microdilution method; format: functional; in short: as §5
[14] = test system: Streptococcus pneumoniae; experiment: Antibacterial activity against Streptococcus pneumoniae isolate OC6790 assessed as log reduction in bacterial growth at 2 times MIC measured at 6 hrs by time-kill assay; format: functional; in short: as §1
[15] = test system: Streptococcus pneumoniae; experiment: Antibacterial activity against Streptococcus pneumoniae isolate OC6610 assessed as log reduction in bacterial growth at 2 times MIC measured at 6 hrs by time-kill assay; format: functional; in short: as §1
[16] = test system: Providencia stuartii; experiment: Ratio of Levofloxacin MIC90 to compound MIC90 for Providencia stuartii; format: functional
[17] = test system: Staphylococcus aureus; experiment: Antibacterial activity against methicillin-resistant Staphylococcus aureus isolate OC8525 harboring wild type quinolone resistance-determining region by broth microdilution method; format: functional
[18] = test system: Streptococcus pneumoniae; experiment: Antibacterial activity against Streptococcus pneumoniae isolate OC6608 assessed as log reduction in bacterial growth at 4 times MIC measured at 6 hrs by time-kill assay; format: functional; in short: as §1
[19] = test system: Streptococcus pneumoniae; experiment: Antibacterial activity against Streptococcus pneumoniae isolate OC7189 assessed as log reduction in bacterial growth at 2 times MIC measured at 24 hrs by time-kill assay; format: functional; in short: as §1
[20] = test system: Staphylococcus epidermidis; experiment: Antibacterial activity against methicillin-, ciprofloxacin-resistant Staphylococcus epidermidis by broth microdilution method; format: functional
[21] = test system: Streptococcus pneumoniae; experiment: Antibacterial activity against Streptococcus pneumoniae isolate OC6585 assessed as log reduction in bacterial growth at 4 times MIC measured at 6 hrs by time-kill assay; format: functional; in short: as §1
[22] = test system: Staphylococcus aureus; experiment: Antibacterial activity against methicillin-resistant Staphylococcus aureus by broth microdilution method; format: functional; in short: as §5
[23] = test system: Streptococcus pneumoniae; experiment: Antibacterial activity against Streptococcus pneumoniae isolate OC7189 assessed as log reduction in bacterial growth at 4 times MIC measured at 6 hrs by time-kill assay; format: functional; in short: as §1
[24] = test system: Staphylococcus aureus; experiment: Antibacterial activity against methicillin-resistant Staphylococcus aureus isolate OC4222 harboring gyrA S84L and parC S80F mutant gene assessed as log reduction in bacterial growth at 4 times MIC measured at 24 hrs by time-kill assay; format: functional; in short: as §4
[25] = test system: Staphylococcus aureus; experiment: Antibacterial activity against methicillin-resistant Staphylococcus aureus isolate OC11223 by broth microdilution method; format: functional; in short: as §5
[26] = test system: Staphylococcus aureus; experiment: Antibacterial activity against methicillin-resistant Staphylococcus aureus isolate OC15425 harboring gyrA S84L and parC S80F mutant gene by agar dilution method; format: functional
In short: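 MICs for the resistance-selection studies were determined by CLSI agar dilution on Mueller-Hinton medium. For S. pneumoniae the medium was supplemented with 5% lysed horse blood. For MRSA fluctuation-assay strains an arithmetic agar dilution scheme was used for a more precise MIC.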

[27] = test system: Streptococcus pneumoniae; experiment: Antibacterial activity against Streptococcus pneumoniae isolate OC6610 assessed as log reduction in bacterial growth at 2 times MIC measured at 24 hrs by time-kill assay; format: functional; in short: as §1
[28] = test system: Streptococcus pneumoniae; experiment: Antibacterial activity against Streptococcus pneumoniae isolate OC6608 assessed as log reduction in bacterial growth at 2 times MIC measured at 6 hrs by time-kill assay; format: functional; in short: as §1
[29] = test system: Staphylococcus epidermidis; experiment: Antibacterial activity against methicillin-resistant Staphylococcus epidermidis by broth microdilution method; format: functional
[30] = test system: Streptococcus pneumoniae; experiment: Antibacterial activity against Streptococcus pneumoniae isolate OC5462 by broth microdilution method; format: functional; in short: as §5
[31] = test system: Providencia stuartii; experiment: Antibacterial activity against Providencia stuartii by broth microdilution method; format: functional; in short: as §3
[32] = test system: Streptococcus pneumoniae; experiment: Antibacterial activity against Streptococcus pneumoniae isolate OC7348 by broth microdilution method; format: functional; in short: as §5
[33] = test system: Streptococcus pneumoniae; experiment: Antibacterial activity against penicillin-resistant Streptococcus pneumoniae by broth microdilution method; format: functional, organism-based; in short: as §2
[34] = test system: Streptococcus pneumoniae; experiment: Antibacterial activity against ciprofloxacin-resistant Streptococcus pneumoniae by broth microdilution method; format: functional; in short: as §5
[35] = test system: Providencia stuartii; experiment: Ratio of Ciprofloxacin MIC90 to compound MIC90 for Providencia stuartii; format: functional

COc1c(N2CCC/C(=C(\F)CN)C2)c(F)cc2c(=O)c(C(=O)O)cn(C3CC3)c12 [ACORAFLOXACIN]
deltalog10CFU/ml [1]: 5.3
deltalog10CFU/ml [2]: 6.9
MIC [3]: 0.25 µg/mL (≈ 0.596 µM)
deltalog10CFU/ml [4]: 6.3
MIC50 [5]: 0.5 µg/mL (≈ 1.19 µM)
MIC90 [5]: 1 µg/mL (≈ 2.38 µM)
deltalog10CFU/ml [6]: 3.7
MIC50 [7]: 0.12 µg/mL (≈ 0.286 µM)
MIC90 [7]: 0.12 µg/mL (≈ 0.286 µM)
deltalog10CFU/ml [8]: 3.9
MIC50 [9]: 1 µg/mL (≈ 2.38 µM)
MIC90 [9]: 2 µg/mL (≈ 4.77 µM)
deltalog10CFU/ml [10]: 6.2
MIC [11]: 0.5 µg/mL (≈ 1.19 µM)
deltalog10CFU/ml [12]: 6.2
MIC50 [13]: 4 µg/mL (≈ 9.54 µM)
MIC90 [13]: 16 µg/mL (≈ 38.1 µM)
deltalog10CFU/ml [14]: 3.6
deltalog10CFU/ml [15]: 3.4
Ratio [16]: 16
MIC [17]: 0.008 µg/mL (≈ 0.0191 µM)
deltalog10CFU/ml [18]: 4.7
deltalog10CFU/ml [19]: 7.5
MIC50 [20]: 0.12 µg/mL (≈ 0.286 µM)
MIC90 [20]: 0.25 µg/mL (≈ 0.596 µM)
deltalog10CFU/ml [21]: 4.3
MIC50 [22]: 0.12 µg/mL (≈ 0.286 µM)
MIC90 [22]: 0.25 µg/mL (≈ 0.596 µM)
deltalog10CFU/ml [23]: 4.2
deltalog10CFU/ml [24]: 4.2
MIC [25]: 0.008 µg/mL (≈ 0.0191 µM)
MIC [26]: 0.12 µg/mL (≈ 0.286 µM)
deltalog10CFU/ml [27]: 5
deltalog10CFU/ml [28]: 3.8
MIC50 [29]: 0.12 µg/mL (≈ 0.286 µM)
MIC90 [29]: 0.25 µg/mL (≈ 0.596 µM)
MIC [30]: 0.06 µg/mL (≈ 0.143 µM)
MIC50 [31]: 2 µg/mL (≈ 4.77 µM)
MIC90 [31]: 4 µg/mL (≈ 9.54 µM)
MIC [32]: 0.12 µg/mL (≈ 0.286 µM)
Activity [33]: Active
MIC50 [34]: 0.12 µg/mL (≈ 0.286 µM)
MIC90 [34]: 0.25 µg/mL (≈ 0.596 µM)
Ratio [35]: 16
